Measured values taken from ChEMBL document CHEMBL1255283, “Comparative efficacies of rifaximin and vancomycin for treatment of Clostridium difficile-associated diarrhea and prevention of disease recurrence in hamsters” (2008).
Activity calls are given as the source filed them. No cut-off for these calls is given here.

Assays:
[1] = test system: Clostridioides difficile; assay: Antibacterial activity against Clostridium difficile VPI 10463 infected in golden syrian hamster assessed as survival of the […] at 50 mg/kg/day for 5 days measured after 7 days; assay type: functional
Procedure, shortened: (§1)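 Prevention design in hamsters (n = 10/group): clindamycin phosphate 10 mg/kg sc on day 0, oral gavage infection with C. difficile VPI 10463 on day 1. Rifaximin suspended in 0.1 M phosphate buffer pH 7.4 plus 4.5‰ SDS, given by gavage once daily from day 1 for 5 doses; vehicle and uninfected controls. Survivors sacrificed day 7. Weight change is % of initial body weight; non-survivors excluded.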

[2] = test system: Clostridioides difficile; assay: Antibacterial activity against Clostridium difficile VPI 10463 infected in golden syrian hamster assessed as survival of the […] at 50 mg/kg/day administered 24 hrs after infection for 5 days measured after 7 days; assay type: functional, organism-based
Procedure, shortened: (§2)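 Treatment design in hamsters (10/group per cohort): clindamycin phosphate 10 mg/kg sc on day 0, gavage infection with VPI 10463 on day 1. Oral rifaximin, suspended in phosphate buffer pH 7.4 with 4.5‰ SDS, given daily by gavage from day 2 for five doses. Survival read at day 7, with Kaplan-Meier and log-rank analysis.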

[3] = test system: Clostridioides difficile; assay: Antibacterial activity against Clostridium difficile VPI 10463 infected in golden syrian hamster assessed as survival of the […] at 50 mg/kg/day administered 24 hrs after infection for 5 days measured after 28 days; assay type: functional, organism-based
Procedure, shortened: (§3)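 Relapse study: hamsters given clindamycin phosphate 10 mg/kg sc on day 0 and infected with VPI 10463 by gavage on day 1. Daily oral rifaximin by gavage in SDS/phosphate buffer vehicle on days 2–6. Animals followed about one month for recurrence, with Kaplan-Meier survival. Body weight tracked over time as % of initial weight.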

[4] = test system: Clostridioides difficile; assay: Antibacterial activity against Clostridium difficile VPI 10463 infected in golden syrian hamster assessed as survival of the […] at 100 mg/kg/day administered 24 hrs after infection for 5 days measured after 28 days; assay type: functional; procedure, shortened: as §3
[5] = test system: Clostridioides difficile; assay: Antibacterial activity against Clostridium difficile VPI 10463 infected in golden syrian hamster assessed as body weight loss at 50 mg/kg/day for 5 days measured after 7 days relative to initial body weight; assay type: functional; procedure, shortened: as §1
[6] = test system: Clostridioides difficile; assay: Antibacterial activity against Clostridium difficile VPI 10463 infected in golden syrian hamster assessed as survival of the […] at 25 mg/kg/day administered 24 hrs after infection for 5 days measured after 28 days; assay type: functional, organism-based; procedure, shortened: as §3
[7] = test system: Clostridioides difficile; assay: Antibacterial activity against Clostridium difficile VPI 10463 infected in golden syrian hamster assessed as survival of the […] at 25 mg/kg/day administered 24 hrs after infection for 5 days measured after 7 days; assay type: functional; procedure, shortened: as §2
[8] = test system: Clostridioides difficile; assay: Antibacterial activity against Clostridium difficile VPI 10463 infected in golden syrian hamster assessed as survival of the […] at 100 mg/kg/day administered 24 hrs after infection for 5 days measured after 7 days; assay type: functional, organism-based; procedure, shortened: as §2
[9] = test system: Clostridioides difficile; assay: Antibacterial activity against Clostridium difficile VPI 10463 infected in golden syrian hamster assessed as body weight loss at 100 mg/kg/day for 5 days measured after 7 days relative to initial body weight; assay type: functional; procedure, shortened: as §1
[10] = test system: Clostridioides difficile; assay: Antibacterial activity against Clostridium difficile VPI 10463 infected in golden syrian hamster assessed as body weight gain at 100 mg/kg/day for 5 days relative to initial body weight; assay type: functional; procedure, shortened: as §3
[11] = test system: Clostridioides difficile; assay: Antibacterial activity against Clostridium difficile VPI 10463 infected in golden syrian hamster assessed as survival of the […] at 100 mg/kg/day for 5 days measured after 7 days; assay type: functional; procedure, shortened: as §1
[12] = test system: Clostridioides difficile; assay: Antibacterial activity against Clostridium difficile VPI 10463 infected in golden syrian hamster assessed as body weight loss at 25 mg/kg/day for 5 days measured after 7 days relative to initial body weight; assay type: functional; procedure, shortened: as §1

Row | SMILES | survival at 50 mg/kg/day [1] [%] | Activity [2] | Activity [3] | survival at 100 mg/kg/day [4] [%] | Activity [5] [%] | Activity [6] | survival at 25 mg/kg/day [7] [%] | Activity [8] | Activity [9] [%] | Activity [10] [%] | survival at 100 mg/kg/day [11] [%] | Activity [12] [%]
1 | CN[C@H](CC(C)C)C(=O)N[C@H]1C(=O)N[C@@H](CC(N)=O)C(=O)N[C@H]2C(=O)N[C@H]3C(=O)N[C@H](C(=O)N[C@H](C(=O)O)c4cc(O)cc(O)c4-c4cc3ccc4O)[C@H](O)c3ccc(c(Cl)c3)Oc3cc2cc(c3O[C@@H]2O[C@H](CO)[C@@H](O)[C@H](O)[C@H]2O[C@H]2C[C@](C)(N)[C@H](O)[C@H](C)O2)Oc2ccc(cc2Cl)[C@H]1O [VANCOMYCIN] | 70 | Active | Active | 25 | -6.6 | Active | 80 | – | – | – | – | –
2 | CO[C@H]1/C=C/O[C@@]2(C)Oc3c(C)c(O)c4c(O)c(c5c(nc6cc(C)ccn65)c4c3C2=O)NC(=O)/C(C)=C\C=C\[C@H](C)[C@H](O)[C@@H](C)[C@@H](O)[C@@H](C)[C@H](OC(C)=O)[C@@H]1C [RIFAXIMIN] | 70 | Active | Active | 100 | -7.9 | Active | – | Active | -8.1 | 16.7 | 80 | -8.4
